Reference: ChEMBL document CHEMBL4145534, “Computer-aided insights into receptor-ligand interaction for novel 5-arylhydantoin derivatives as serotonin 5-HT7 receptor agents with antidepressant activity” (Eur J Med Chem, 2018)
pKi: −log10 of the molar value.

Legend:
Mus musculus [1] = assay: Effect on spontaneous locomotor activity in Swiss albino mouse at 20 mg/kg, ip administered 60 mins prior to test and measured for 3 to 6 mins; format: ADME, organism-based; conditions: in vivo
Summary of the method: (§1)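 Male Swiss Albino mice given compound or vehicle (1% Tween 80, 10 ml/kg) i.p. 60 min before test. Each mouse placed alone in a cage for 30 min habituation. Ambulation (photobeam channel crossings) then recorded over a 3–6 min session. Means ± SEM.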

D(2) dopamine receptor = D(2) dopamine receptor (Homo sapiens, UniProt P14416); assay: Displacement of [3H]-raclopride from human D2L receptor expressed in HEK293 cell membranes after 1 hr by Microbeta scintillation counting method
[2] = target: Beta-1 adrenergic receptor (Rattus norvegicus, UniProt P18090); assay: Displacement of [3H]-CGP-12177 from beta1-adrenergic receptor in rat brain cortex after 1 hr by Microbeta scintillation counting method
Mus musculus [3] = assay: Anxiolytic-like activity in Swiss albino mouse assessed as number of punished crossings at 10 mg/kg, ip administered 60 mins prior to test and measured post 3 secs of electric shock by four-plate test (reference value: 3.8 to 4 /min); format: functional
[4] = target: T1, 5-hydroxytryptamine receptor 1A (Homo sapiens, UniProt P08908); assay: Displacement of [3H]-8-OH-DPAT from human 5HT1AR expressed in HEK293 cell membranes after 1 hr by Microbeta scintillation counting method
T1 sequence (P08908 whole entry): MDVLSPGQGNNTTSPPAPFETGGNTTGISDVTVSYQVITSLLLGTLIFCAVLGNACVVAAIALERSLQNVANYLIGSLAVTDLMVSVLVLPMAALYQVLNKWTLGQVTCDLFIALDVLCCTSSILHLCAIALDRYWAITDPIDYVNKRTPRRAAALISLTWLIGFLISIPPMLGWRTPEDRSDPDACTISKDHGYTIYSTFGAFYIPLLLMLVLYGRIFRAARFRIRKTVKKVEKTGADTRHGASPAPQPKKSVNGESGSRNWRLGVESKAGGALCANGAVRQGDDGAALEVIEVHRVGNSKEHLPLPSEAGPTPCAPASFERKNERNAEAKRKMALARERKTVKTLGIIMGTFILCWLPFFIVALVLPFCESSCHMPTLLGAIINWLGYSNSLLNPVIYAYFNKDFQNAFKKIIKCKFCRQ

Mus musculus [5] = assay: Antidepressant like activity in Swiss albino mouse assessed as immobility time at 5 mg/kg, ip administered 60 mins prior to test and measured last 4 mins of 6 mins test by forced swimming test (reference value: 159.78 to 183.56 secs); format: functional
Mus musculus [6] = assay: Anxiolytic-like activity in Swiss albino mouse assessed as number of punished crossings at 40 mg/kg, ip administered 60 mins prior to test and measured post 3 secs of electric shock by four-plate test (reference value: 3.8 to 4 /min); format: functional
Mus musculus [7] = assay: Anxiolytic-like activity in Swiss albino mouse assessed as number of punished crossings at 20 mg/kg, ip administered 60 mins prior to test and measured post 3 secs of electric shock by four-plate test (reference value: 3.8 to 4 /min); format: functional
Mus musculus [8] = assay: Antidepressant like activity in Swiss albino mouse assessed as immobility time at 20 mg/kg, ip administered 60 mins prior to test and measured last 4 mins of 6 mins test by forced swimming test (reference value: 159.78 to 183.56 secs); format: functional
Mus musculus [9] = assay: Antidepressant like activity in Swiss albino mouse assessed as immobility time at 10 mg/kg, ip administered 60 mins prior to test and measured last 4 mins of 6 mins test by forced swimming test (reference value: 159.78 to 183.56 secs); format: functional
Mus musculus [10] = assay: Anxiolytic-like activity in Swiss albino mouse assessed as number of punished crossings at 5 mg/kg, ip administered 60 mins prior to test and measured post 3 secs of electric shock by four-plate test (reference value: 3.8 to 4 /min); format: functional
Mus musculus [11] = assay: Antidepressant like activity in Swiss albino mouse assessed as decrease in immobility time at 10 mg/kg, ip administered 60 mins prior to test and measured last 4 mins of 6 mins test by forced swimming test relative to control; format: functional; set-up: scale not given: the % may be the effect or the level left
Mus musculus [12] = assay: Effect on spontaneous locomotor activity in Swiss albino mouse at 10 mg/kg, ip administered 60 mins prior to test and measured for 3 to 6 mins; format: ADME, organism-based; conditions: in vivo; summary of the method: as §1
Homo sapiens = species on record: Homo sapiens; assay: Selectivity ratio of Ki for human D2L receptor expressed in HEK293 cell membranes to Ki for human 5HT7BR expressed in HEK293 cell membranes; format: cell-based
Summary of the method: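 Membranes from HEK293 cells stably expressing human 5-HT1A, 5-HT7b or D2L receptors. Buffers all 50 mM Tris HCl with 4 mM MgCl2 and 0.1% ascorbate. 5-HT1A: 0.1 mM EDTA, 10 µM pargyline, 2.5 nM [3H]-8-OH-DPAT, room temperature. 5-HT7b: 10 µM pargyline, 0.8 nM [3H]-5-CT, 37°C. D2L: EDTA, NaCl, KCl, CaCl2, 2.5 nM [3H]-raclopride, 37°C. Incubation 1 h; nonspecific binding 10 µM 5-HT (haloperidol for D2L). Seven concentrations (10^-10–10^-4 M) in triplicate; filtration; Ki by Cheng-Prusoff; at least two experiments.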

Chain of Beta-1 adrenergic receptor (P18090 whole entry): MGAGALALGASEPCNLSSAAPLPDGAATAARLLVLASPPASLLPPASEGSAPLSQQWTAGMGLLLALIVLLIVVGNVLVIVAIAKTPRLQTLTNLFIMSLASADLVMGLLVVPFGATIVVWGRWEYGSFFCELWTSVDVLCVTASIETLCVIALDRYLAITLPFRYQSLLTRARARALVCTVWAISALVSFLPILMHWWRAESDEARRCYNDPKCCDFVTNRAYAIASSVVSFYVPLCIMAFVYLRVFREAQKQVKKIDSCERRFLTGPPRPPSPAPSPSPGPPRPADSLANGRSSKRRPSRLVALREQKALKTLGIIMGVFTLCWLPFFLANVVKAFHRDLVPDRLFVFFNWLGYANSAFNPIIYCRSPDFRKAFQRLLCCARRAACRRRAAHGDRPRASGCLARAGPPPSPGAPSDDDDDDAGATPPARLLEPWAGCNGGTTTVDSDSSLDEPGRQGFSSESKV
Chain of D(2) dopamine receptor (P14416 whole entry): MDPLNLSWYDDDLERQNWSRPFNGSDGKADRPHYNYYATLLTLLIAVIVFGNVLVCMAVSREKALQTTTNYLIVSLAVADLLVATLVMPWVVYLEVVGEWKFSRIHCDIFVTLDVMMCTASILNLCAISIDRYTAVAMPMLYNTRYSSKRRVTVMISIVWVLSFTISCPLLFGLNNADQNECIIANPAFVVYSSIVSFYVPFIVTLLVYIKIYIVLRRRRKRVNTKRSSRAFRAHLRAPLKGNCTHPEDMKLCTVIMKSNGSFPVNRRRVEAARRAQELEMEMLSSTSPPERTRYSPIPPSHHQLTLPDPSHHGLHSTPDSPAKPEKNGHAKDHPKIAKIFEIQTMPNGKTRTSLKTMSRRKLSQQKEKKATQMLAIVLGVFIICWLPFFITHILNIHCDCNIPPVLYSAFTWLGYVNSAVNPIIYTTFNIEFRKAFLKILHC

| pKi (D(2) dopamine receptor) | pKi [2] | pKi [4] | SMILES | Activity (Mus musculus [1]) | Activity (Mus musculus [3]) | Time (Mus musculus [5]) | Activity (Mus musculus [6]) | Activity (Mus musculus [7]) | Time (Mus musculus [8]) | Time (Mus musculus [9]) | Activity (Mus musculus [10]) | Activity (Mus musculus [11]) | Activity (Mus musculus [12]) | Ratio Ki (Homo sapiens) |
| --- | --- | --- | --- | --- | --- | --- | --- | --- | --- | --- | --- | --- | --- | --- |
| 6.30 | < 5.00 | 6.85 | CC1(c2ccc(Br)cc2)NC(=O)N(CC(O)CN2CCN(c3ccccc3C#N)CC2)C1=O.Cl (racemic) | Non-Toxic | 3.9 min⁻¹ | 156.33 s | 4.3 min⁻¹ | 3.7 min⁻¹ | 55.33 s | 136.63 s |  |  |  |  |
| 6.57 | < 5.00 | 7.07 | COc1ccccc1N1CCN(CC(O)CN2C(=O)NC(C)(c3ccc(Br)cc3)C2=O)CC1.Cl (racemic) |  | 3.1 min⁻¹ | 184.22 s |  | 2.2 min⁻¹ | 91.13 s | 179.44 s | 3.1 min⁻¹ | 50% | Non-Toxic |  |
| 5.89 | < 5.00 | 6.52 | CC1(c2ccc(Cl)cc2)NC(=O)N(CC(O)CN2CCN(c3ccccc3C#N)CC2)C1=O.Cl (racemic) |  |  |  |  |  |  |  |  |  |  | 140 to 190 |
